In ChEMBL document CHEMBL4251573, “Synthesis and biological evaluation of N-substituted 3-oxo-1,2,3,4-tetrahydro-quinoxaline-6-carboxylic acid derivatives as tubulin polymerization inhibitors” (Eur J Med Chem, 2018):
Activity calls are given as the source filed them. The rule behind the calls is not given here.

Key:
HeLa [1] = test: Induction of apoptosis in human HeLa cells assessed as late apoptotic cells at 0.15 uM after 24 hrs by annexin V-FITC/propidium iodide staining-based flow cytometric method (reference value: 0.15%); type: functional
HeLa [2] = test: Cell cycle arrest in human HeLa cells assessed as accumulation at G0/G1 phase at 0.15 uM after 24 hrs by propidium iodide staining-based flow cytometric method (reference value: 62.2%); type: functional
HeLa [3] = test: Cell cycle arrest in human HeLa cells assessed as accumulation at S phase at 0.15 uM after 24 hrs by propidium iodide staining-based flow cytometric method (reference value: 10.3%); type: functional
HeLa [4] = test: Cell cycle arrest in human HeLa cells assessed as accumulation at G0/G1 phase at 0.10 uM after 24 hrs by propidium iodide staining-based flow cytometric method (reference value: 62.2%); type: functional
Sus scrofa = species on record: Sus scrofa; test: Competitive binding affinity to porcine brain tubulin preincubated for 1 hr followed by colchicine addition measured after 1 hr by fluorescence assay
In short: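 Tubulin (4 μM) in 80 mM PIPES pH 6.9, 2 mM MgCl2 and 0.5 mM EGTA was preincubated 1 h at 37 °C with 0.1, 1, 5 or 10 μM test agent, with DMSO as control. Colchicine (10 μM) was then added for another 1 h at 37 °C. Tubulin-colchicine fluorescence was read at ex 340/em 435 nm and normalized to DMSO; at least three replicates, mean ± SD.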

HeLa [5] = test: Cell cycle arrest in human HeLa cells assessed as accumulation at G2/M phase after 24 hrs by propidium iodide staining-based flow cytometric method; type: functional
HeLa [6] = test: Cell cycle arrest in human HeLa cells assessed as accumulation at G2/M phase at 0.15 uM after 24 hrs by propidium iodide staining-based flow cytometric method (reference value: 19.9%); type: functional
HeLa [7] = test: Induction of apoptosis in human HeLa cells assessed as plasmatorrhexis at 0.10 to 0.20 uM by microscopic method; type: functional, cell-based
In short: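 Morphology of HeLa cells was examined by light microscopy after 24 h exposure to 0.10, 0.15 or 0.20 μM, or 0.1% DMSO, alongside the annexin V/PI experiment.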

HeLa [8] = test: Induction of apoptosis in human HeLa cells assessed as necrotic cells at 0.20 uM after 24 hrs by annexin V-FITC/propidium iodide staining-based flow cytometric method (reference value: 0.15%); type: functional
HeLa [9] = test: Induction of apoptosis in human HeLa cells assessed as necrotic cells at 0.10 uM after 24 hrs by annexin V-FITC/propidium iodide staining-based flow cytometric method (reference value: 0.15%); type: functional
HeLa [10] = test: Induction of apoptosis in human HeLa cells assessed as early apoptotic cells at 0.20 uM after 24 hrs by annexin V-FITC/propidium iodide staining-based flow cytometric method (reference value: 2.31%); type: functional
HeLa [11] = test: Cell cycle arrest in human HeLa cells assessed as accumulation at sub G1 phase at 0.20 uM after 24 hrs by propidium iodide staining-based flow cytometric method (reference value: 7.6%); type: functional
K562 = test: Antiproliferative activity against human K562 cells after 72 hrs by MTT assay; type: functional, cell-based; settings: K562, 72 h
In short: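 K562 cells were grown in RPMI 1640 with 10% FBS at 37 °C in 5% CO2, then seeded at 4000-6000 cells/well. Quadruplicate wells were exposed to drug for 72 h, with final DMSO below 0.1%. After 4 h with MTT, solubilizer (10% SDS, 5% isobutyl alcohol, 0.01 M HCl) was added for 12 h, then OD read at 490 nm. IC50 came from at least five concentrations; mean and SD of at least three experiments.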

HeLa [12] = test: Cell cycle arrest in human HeLa cells assessed as accumulation at sub G1 phase at 0.25 uM after 24 hrs by propidium iodide staining-based flow cytometric method (reference value: 7.6%); type: functional
SMMC-7721 = test: Antiproliferative activity against human SMMC7721 cells after 72 hrs by MTT assay; type: functional, cell-based; settings: SMMC-7721, 72 h
In short: (§1)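 HeLa and SMMC-7721 cells in log phase were seeded at 4000-6000 cells/well. After 24 h, quadruplicate wells were treated with a series of concentrations for 72 h. DMSO stocks were 5 mmol/L, with final DMSO below 0.1%. MTT (10 mg/mL in PBS) was added for 4 h, medium replaced with DMSO, and OD read at 490 nm. IC50 came from at least five concentrations; mean and SD of at least three independent experiments.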

HeLa [13] = test: Cell cycle arrest in human HeLa cells assessed as accumulation at S phase at 0.20 uM after 24 hrs by propidium iodide staining-based flow cytometric method (reference value: 10.3%); type: functional
HeLa [14] = test: Induction of apoptosis in human HeLa cells assessed as early apoptotic cells at 0.15 uM after 24 hrs by annexin V-FITC/propidium iodide staining-based flow cytometric method (reference value: 2.31%); type: functional
HeLa [15] = test: Induction of apoptosis in human HeLa cells assessed as viable cells at 0.20 uM after 24 hrs by annexin V-FITC/propidium iodide staining-based flow cytometric method (reference value: 97.39%); type: functional; settings: read-out: Activity
HeLa [16] = test: Cell cycle arrest in human HeLa cells assessed as accumulation at G2/M phase at 0.25 uM after 24 hrs by propidium iodide staining-based flow cytometric method (reference value: 19.9%); type: functional
HeLa [17] = test: Cell cycle arrest in human HeLa cells assessed as accumulation at G0/G1 phase at 0.25 uM after 24 hrs by propidium iodide staining-based flow cytometric method (reference value: 62.2%); type: functional
HeLa [18] = test: Induction of apoptosis in human HeLa cells assessed as viable cells at 0.15 uM after 24 hrs by annexin V-FITC/propidium iodide staining-based flow cytometric method (reference value: 97.39%); type: functional; settings: read-out: Activity
HeLa [19] = test: Cell cycle arrest in human HeLa cells assessed as accumulation at G0/G1 phase at 0.20 uM after 24 hrs by propidium iodide staining-based flow cytometric method (reference value: 62.2%); type: functional
HeLa [20] = test: Induction of apoptosis in human HeLa cells after 24 hrs by annexin V-FITC/propidium iodide staining-based flow cytometric method; type: functional, cell-based
HeLa [21] = test: Cell cycle arrest in human HeLa cells assessed as accumulation at G2/M phase at 0.20 uM after 24 hrs by propidium iodide staining-based flow cytometric method (reference value: 19.9%); type: functional
HeLa [22] = test: Cell cycle arrest in human HeLa cells assessed as accumulation at sub G1 phase at 0.15 uM after 24 hrs by propidium iodide staining-based flow cytometric method (reference value: 7.6%); type: functional
HeLa [23] = test: Induction of apoptosis in human HeLa cells assessed as necrotic cells at 0.15 uM after 24 hrs by annexin V-FITC/propidium iodide staining-based flow cytometric method (reference value: 0.15%); type: functional
HeLa [24] = test: Cell cycle arrest in human HeLa cells assessed as accumulation at S phase at 0.10 uM after 24 hrs by propidium iodide staining-based flow cytometric method (reference value: 10.3%); type: functional
HeLa [25] = test: Antiproliferative activity against human HeLa cells after 72 hrs by MTT assay; type: functional, cell-based; in short: as §1
HeLa [26] = test: Cell cycle arrest in human HeLa cells assessed as accumulation at sub G1 phase at 0.10 uM after 24 hrs by propidium iodide staining-based flow cytometric method (reference value: 7.6%); type: functional

How did the Activity (HeLa [1]) turn out when `COC(=O)c1ccc2c(c1)NC(=O)CN2C(=O)c1cc(OC)c(OC)c(OC)c1` was run?
The Activity was 9.95%.

What about the Activity (HeLa [2]) of the same molecule?
Its Activity is 30.6%.

What about the Activity (HeLa [3]) of the same molecule?
Its Activity is 8.3%.

What about the Activity (HeLa [4]) of the same molecule?
The Activity was 55.2%.

What about the Activity (Sus scrofa) of the same molecule?
The Activity was “Dose-dependent effect”.

What about the Activity (HeLa [5]) of the same molecule?
The Activity was “Dose-dependent effect”.

What about the Activity (HeLa [6]) of the same molecule?
Its Activity is 29.2%.

And the Activity (HeLa [7])?
The Activity was “Active”.

And the Activity (HeLa [8])?
The Activity was 6.36%.

What about the Activity (HeLa [9]) of the same molecule?
Its Activity is 3.9%.

What about the Activity (HeLa [10]) of the same molecule?
The Activity was 17.05%.

And the Activity (HeLa [11])?
The Activity was 32.9%.

And the IC50 (K562)?
Its IC50 is 164 nM.

And the Activity (HeLa [12])?
The Activity was 33.1%.

And the IC50 (SMMC-7721)?
The IC50 was 71 nM.

What about the Activity (HeLa [13]) of the same molecule?
Its Activity is 8%.

What about the Activity (HeLa [14]) of the same molecule?
Its Activity is 16.5%.

And the viability at 0.2 µM (HeLa [15])?
Its viability at 0.2 µM is 62.2%.

And the Activity (HeLa [16])?
Its Activity is 44.6%.

And the Activity (HeLa [17])?
Its Activity is 13.8%.

And the viability at 0.15 µM (HeLa [18])?
Its viability at 0.15 µM is 69.7%.

What about the Activity (HeLa [19]) of the same molecule?
Its Activity is 18.4%.

What about the Activity (HeLa [20]) of the same molecule?
Its Activity is “Dose-dependent effect”.

And the Activity (HeLa [21])?
Its Activity is 40.4%.

What about the Activity (HeLa [22]) of the same molecule?
Its Activity is 31.6%.

What about the Activity (HeLa [23]) of the same molecule?
The Activity was 3.81%.

And the Activity (HeLa [24])?
Its Activity is 9.9%.

What about the IC50 (HeLa [25]) of the same molecule?
The IC50 was 126 nM.

What about the Activity (HeLa [26]) of the same molecule?
The Activity was 13.1%.
